Converted amounts (≈) assume the structure as drawn.

Common to all, as to format: functional
The test system of experiment [1] is Clostridioides difficile. In words: Antimicrobial activity against Clostridium difficile CD5i harboring GyrA Ala118Ser, Thr82Ala and GyrB Ser416Ala mutant genes selected after 8 ug/ml of moxifloxacin by Etest method.
For experiment [2], the system named is Clostridioides difficile. In words: Antimicrobial activity against Clostridium difficile 630B selected after 4 ug/ml of levofloxacin by Etest method. The procedure, abridged: (§1)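 Stable in vitro-selected mutant tested for gatifloxacin susceptibility by Etest, per the manufacturer's instructions, with an 8 μg/ml breakpoint. For selection, the parent was grown in antibiotic-free brain heart infusion (BHI) for 24 h at 35°C under anaerobic conditions. […] Later steps used double the MIC. Stability was confirmed by three subcultures.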

Experiment [3] concerns Clostridioides difficile. As to the kind of experiment: Antimicrobial activity against Clostridium difficile A422d selected after 4 ug/ml of moxifloxacin by Etest method. In a few lines:
as §1

In experiment [4] the test system is Clostridioides difficile. In words: Antimicrobial activity against Clostridium difficile C253h harboring GyrA Ala118Ser mutant gene selected after 8 ug/ml of moxifloxacin by Etest method.
The test system of experiment [5] is Clostridioides difficile. In words: Antimicrobial activity against Clostridium difficile CD5d harboring GyrB Ser416Ala mutant gene selected after 4 ug/ml of moxifloxacin by Etest method.
For experiment [6], the system named is Clostridioides difficile. In words: Antimicrobial activity against Clostridium difficile A422B selected after 4 ug/ml of levofloxacin by Etest method. In a few lines:
as §1

For experiment [7], the system named is Clostridioides difficile. In words: Antimicrobial activity against Clostridium difficile 630 expressing tcdA and tcdB gene by Etest method. In a few lines:
(§2)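 Parent clinical or nontoxigenic isolate tested for gatifloxacin susceptibility by Etest, run per the manufacturer's instructions; a fluoroquinolone breakpoint of 8 μg/ml was applied.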

In experiment [8] the test system is Clostridioides difficile. In words: Antimicrobial activity against Clostridium difficile CD5i harboring GyrA Ala92Glu and GyrB Ser416Ala mutant genes selected after 8 ug/ml of moxifloxacin by Etest method.
For experiment [9], the system named is Clostridioides difficile. As to the kind of experiment: Antimicrobial activity against Clostridium difficile A422g harboring GyrA Asp81Asn mutant gene selected after 8 ug/ml of moxifloxacin by Etest method. The procedure, abridged: as §1
Experiment [10] has as its system Clostridioides difficile. In words: Antimicrobial activity against Clostridium difficile BI2E harboring GyrB Glu466Lys mutant gene selected after 8 ug/ml of levofloxacin by Etest method. In a few lines:
as §1

The subject of experiment [11] is Clostridioides difficile. As to the kind of experiment: Antimicrobial activity against Clostridium difficile CD5c harboring GyrB Ser416Ala mutant gene selected after 2 ug/ml of moxifloxacin by Etest method.
For experiment [12], the system named is Clostridioides difficile. In words: Antimicrobial activity against Clostridium difficile CD5 1-g harboring GyrA Ala92Glu and GyrB Ser416Ala mutant genes selected after 8 ug/ml of moxifloxacin by Etest method.
The subject of experiment [13] is Clostridioides difficile. In words: Antimicrobial activity against Clostridium difficile A422 expressing tcdA and tcdB gene by Etest method. The procedure, abridged:
as §2

Experiment [14] relates to Clostridioides difficile. In words: Antimicrobial activity against Clostridium difficile C253i harboring GyrA Ala118Ser mutant gene selected after 8 ug/ml of moxifloxacin by Etest method.
For experiment [15], the system named is Clostridioides difficile. As to the kind of experiment: Antimicrobial activity against Clostridium difficile 630c selected after 2 ug/ml of moxifloxacin by Etest method. In a few lines: as §1
Experiment [16] relates to Clostridioides difficile. As to the kind of experiment: Antimicrobial activity against Clostridium difficile C253f selected after 4 ug/ml of moxifloxacin by Etest method.
For experiment [17], the system named is Clostridioides difficile. As to the kind of experiment: Antimicrobial activity against Clostridium difficile A422f selected after 4 ug/ml of moxifloxacin by Etest method. In a few lines: as §1
Experiment [18] deals with Clostridioides difficile. As to the kind of experiment: Antimicrobial activity against Clostridium difficile BI2e harboring GyrB Arg447Lys and Asp426Asn mutant gene selected after 32 ug/ml of moxifloxacin by Etest method. In a few lines: as §1
Experiment [19] relates to Clostridioides difficile. As to the kind of experiment: Antimicrobial activity against Clostridium difficile BI2d harboring GyrB Arg447Lys and Asp426Asn mutant gene selected after 32 ug/ml of moxifloxacin by Etest method. In a few lines:
as §1

Experiment [20] relates to Clostridioides difficile. In words: Antimicrobial activity against Clostridium difficile BI2D harboring GyrB Glu466Lys mutant gene selected after 8 ug/ml of levofloxacin by agar dilution method.
Experiment [21] has as its system Clostridioides difficile. In words: Antimicrobial activity against Clostridium difficile C253C selected after 4 ug/ml of levofloxacin by agar dilution method. A general note: In agar dilution the substance is mixed into plates at graded concentrations.
Experiment [22] has as its system Clostridioides difficile. In words: Antimicrobial activity against Clostridium difficile CD5d harboring GyrB Ser416Ala mutant gene selected after 4 ug/ml of moxifloxacin by agar dilution method.
For experiment [23], the system named is Clostridioides difficile. As to the kind of experiment: Antimicrobial activity against Clostridium difficile C253a selected after 2 ug/ml of moxifloxacin by agar dilution method.
For experiment [24], the system named is Clostridioides difficile. In words: Antimicrobial activity against Clostridium difficile C253F selected after 8 ug/ml of levofloxacin by agar dilution method.
For experiment [25], the system named is Clostridioides difficile. As to the kind of experiment: Antimicrobial activity against Clostridium difficile A422 expressing tcdA and tcdB gene by agar dilution method.
In experiment [26] the test system is Clostridioides difficile. As to the kind of experiment: Antimicrobial activity against Clostridium difficile A422g harboring GyrA Asp81Asn mutant gene selected after 8 ug/ml of moxifloxacin by agar dilution method.
Experiment [27] concerns Clostridioides difficile. As to the kind of experiment: Antimicrobial activity against Clostridium difficile 630g harboring GyrB […] mutant gene selected after 8 ug/ml of moxifloxacin by agar dilution method.
Experiment [28] relates to Clostridioides difficile. As to the kind of experiment: Antimicrobial activity against Clostridium difficile C253d selected after 4 ug/ml of moxifloxacin by agar dilution method.
Experiment [29] deals with Clostridioides difficile. As to the kind of experiment: Antimicrobial activity against Clostridium difficile BI2c harboring GyrB Arg447Lys mutant gene selected after 2 ug/ml of moxifloxacin by agar dilution method.
The subject of experiment [30] is Clostridioides difficile. In words: Antimicrobial activity against Clostridium difficile BI2b harboring GyrB Arg447Lys mutant gene selected after 2 ug/ml of moxifloxacin by agar dilution method.
Experiment [31] deals with Clostridioides difficile. As to the kind of experiment: Antimicrobial activity against Clostridium difficile CD5i harboring GyrA Ala92Glu and GyrB Ser416Ala mutant genes selected after 8 ug/ml of moxifloxacin by agar dilution method.
The test system of experiment [32] is Clostridioides difficile. In words: Antimicrobial activity against Clostridium difficile CD5c harboring GyrB Ser416Ala mutant gene selected after 2 ug/ml of moxifloxacin by agar dilution method.
In experiment [33] the test system is Clostridioides difficile. In words: Antimicrobial activity against Clostridium difficile CD5F harboring GyrB Ser416Ala mutant gene selected after 8 ug/ml of levofloxacin by agar dilution method.
Experiment [34] relates to Clostridioides difficile. In words: Antimicrobial activity against Clostridium difficile CD5E harboring GyrB Ser416Ala mutant gene selected after 8 ug/ml of levofloxacin by agar dilution method.
Experiment [35] has as its system Clostridioides difficile. As to the kind of experiment: Antimicrobial activity against Clostridium difficile A422C selected after 4 ug/ml of levofloxacin by agar dilution method.
In experiment [36] the test system is Clostridioides difficile. As to the kind of experiment: Antimicrobial activity against Clostridium difficile C253f selected after 4 ug/ml of moxifloxacin by agar dilution method.
Experiment [37] has as its system Clostridioides difficile. As to the kind of experiment: Antimicrobial activity against Clostridium difficile A422b selected after 2 ug/ml of moxifloxacin by agar dilution method.
The test system of experiment [38] is Clostridioides difficile. As to the kind of experiment: Antimicrobial activity against Clostridium difficile CD5h harboring GyrA Ala92Glu and GyrB Ser416Ala mutant genes selected after 8 ug/ml of moxifloxacin by agar dilution method.
Experiment [39] has as its system Clostridioides difficile. As to the kind of experiment: Antimicrobial activity against Clostridium difficile BI2e harboring GyrB Arg447Lys and Asp426Asn mutant gene selected after 32 ug/ml of moxifloxacin by agar dilution method.
Experiment [40] concerns Clostridioides difficile. As to the kind of experiment: Antimicrobial activity against Clostridium difficile 630D harboring GyrA Ala118Val mutant gene selected after 8 ug/ml of levofloxacin by agar dilution method.
Experiment [41] relates to Clostridioides difficile. As to the kind of experiment: Antimicrobial activity against Clostridium difficile CD5a harboring GyrB Ser416Ala mutant gene selected after 2 ug/ml of moxifloxacin by agar dilution method.

As for `COc1c(N2CCNC(C)C2)c(F)cc2c(=O)c(C(=O)O)cn(C3CC3)c12` (stereo unspecified) [GATIFLOXACIN], the MIC was 16 µg/mL in [1]; 0.75 µg/mL in experiment [2]; 1.5 µg/mL in [3]; 8 µg/mL in experiment [4]; 0.75 µg/mL in experiment [5]; 1 µg/mL in experiment [6]. Besides, the MIC in experiment [7] is 0.75 µg/mL (≈ 2 µM); in experiment [8], 3 µg/mL; in [9], not below 32 µg/mL; in experiment [10], not below 32 µg/mL; in experiment [11] it was 0.75 µg/mL; in [12], 3 µg/mL. For the same compound, the MIC in [13] was 0.75 µg/mL (≈ 2 µM); in experiment [14] it was 8 µg/mL; in [15], 0.75 µg/mL; in experiment [16] it was 1 µg/mL; in experiment [17], 1.5 µg/mL; in [18], 6 µg/mL. For the same compound, the MIC in experiment [19] was 6 µg/mL.
Turning to `C[C@H]1COc2c(N3CCN(C)CC3)c(F)cc3c(=O)c(C(=O)O)cn1c23.C[C@H]1COc2c(N3CCN(C)CC3)c(F)cc3c(=O)c(C(=O)O)cn1c23.O` [LEVOFLOXACIN], the MIC was determined as 16 µg/mL in [20]; 1 µg/mL in [21]; 2 µg/mL in experiment [22]; 4 µg/mL in [23]; 2 µg/mL in experiment [24]; 2 µg/mL in [25]. For the same compound, the MIC amounted to 64 µg/mL in [26]; 64 µg/mL in experiment [27]; 4 µg/mL in experiment [28]; 8 µg/mL in experiment [29]; 8 µg/mL in experiment [30]; 16 µg/mL in [31]. Also, the MIC in experiment [32] worked out at 2 µg/mL; in experiment [33], 2 µg/mL; in experiment [34] it was 2 µg/mL; in experiment [35], 1 µg/mL; in [36], 4 µg/mL; in experiment [37] it was 4 µg/mL. In addition, the minimum inhibitory concentration (MIC) worked out at 16 µg/mL in experiment [38], 64 µg/mL in experiment [39], 8 µg/mL in experiment [40] and 2 µg/mL in experiment [41].

One may read the MIC as the smallest concentration in the dilution series that meets the test's criterion for growth inhibition.

For the origin of these results see ChEMBL document CHEMBL1649483, “Molecular analysis of the gyrA and gyrB quinolone resistance-determining regions of fluoroquinolone-resistant Clostridium difficile mutants selected in vitro” (2009).
